Activity calls are given as the source filed them. No cut-off for these calls is given here.
How the values were obtained:
[1] = biological target: Induced myeloid leukemia cell differentiation protein Mcl-1 (Homo sapiens) (UniProt Q07820); experiment: Inhibition of mouse/human MCL1 expressed in Escherichia coli BL21 at 1 uM to 50 uM using FAM-labeled Bid-BH3 as tracer by fluorescence polarization assay
[2] = test system: MDA-MB-231; experiment: Cytotoxicity against human MDA-MB-231 cells assessed as growth inhibition at 20 uM after 48 hrs by MTT assay; assay type: functional; conditions: for inhibition of growth at 20 µM: MDA-MB-231, 48 h, read-out: GI
Outline: (§1)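 Single-concentration screen at 20 µM. Cell growth inhibition read by standard MTT assay after 48 h treatment and expressed as inhibition ratio.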

[3] = test system: A549; experiment: Cytotoxicity against human A549 cells assessed as growth inhibition at 20 uM after 48 hrs by MTT assay; assay type: functional; conditions: for inhibition of growth at 20 µM: A549, 48 h, read-out: GI
Outline: as §1

[4] = test system: HeLa; experiment: Cytotoxicity against human HeLa cells assessed as growth inhibition at 20 uM after 48 hrs by MTT assay; assay type: functional; conditions: for inhibition of growth at 20 µM: read-out: GI
Outline: as §1

[5] = test system: MDA-MB-231; experiment: Cytotoxicity against human MDA-MB-231 cells assessed as growth inhibition after 48 hrs by MTT assay; assay type: functional, cell-based; conditions: for IC50: MDA-MB-231, 48 h
Outline: (§2)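 Dose-response MTT assay, 48 h exposure. Compounds run at multiple concentrations; IC50 taken as the concentration giving 50% growth inhibition. HEK-293T (human embryonic kidney cells transformed with adenovirus 5 DNA and SV40 large T-antigen) served as the normal-cell model.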

[6] = test system: HEK-293T; experiment: Cytotoxicity against human HEK293T cells assessed as growth inhibition after 48 hrs by MTT assay; assay type: cell-based
Outline: as §2

[7] = test system: HeLa; experiment: Cytotoxicity against human HeLa cells assessed as growth inhibition after 48 hrs by MTT assay; assay type: functional, cell-based
Outline: as §2

[8] = test system: A549; experiment: Cytotoxicity against human A549 cells assessed as growth inhibition after 48 hrs by MTT assay; assay type: functional, cell-based; conditions: for IC50: A549, 48 h
Outline: as §2

[9] = test system: HeLa; experiment: Induction of apoptosis in human HeLa cells assessed as increase in level of cleaved PARP at 20 uM after 12 hrs by immunoblotting; assay type: functional, cell-based
[10] = test system: HeLa; experiment: Induction of apoptosis in human HeLa cells assessed as increase in level of cleaved caspase-3 at 20 uM after 12 hrs by immunoblotting; assay type: functional, cell-based
[11] = test system: HeLa; experiment: Induction of apoptosis in human HeLa cells assessed as sub-diploid DNA content at 20 uM after 24 hrs using PI staining by flow cytometry (reference value: 6%); assay type: functional
[12] = biological target: Induced myeloid leukemia cell differentiation protein Mcl-1 (Homo sapiens) (UniProt Q07820); experiment: Inhibition of mouse/human MCL1 expressed in Escherichia coli BL21 at 50 uM using FAM-labeled Bid-BH3 as tracer by fluorescence polarization assay

Row | SMILES | inhibition [1] | growth inhibition (GI) [2] | growth inhibition (GI) [3] | growth inhibition (GI) [4] | inhibition of growth at 20 µM [2] [%] | inhibition of growth at 20 µM [3] [%] | inhibition of growth at 20 µM [4] [%] | further results
1 | O=C(Cn1cnc2scc(-c3ccccc3)c2c1=O)N/N=C/c1ccc(Cl)c(F)c1 | inactive | inactive | inactive | inactive |  |  |  | 
2 | O=C(Cn1cnc2scc(-c3ccc(Cl)cc3)c2c1=O)N/N=C/c1ccc(Cl)c(F)c1 | inactive | inactive | inactive | inactive |  |  |  | 
3 | O=C(Cn1cnc2sc3c(c2c1=O)CCCCC3)N/N=C/c1ccccc1O | inactive |  |  |  | 40 | 29 | 36 | 
4 | O=C(Cn1cnc2scc(-c3ccc4ccccc4c3)c2c1=O)N/N=C/c1ccc(Cl)c(F)c1 | inactive | inactive | inactive | inactive |  |  |  | 
5 | O=C(Cn1cnc2sc3c(c2c1=O)CCCC3)N/N=C/c1ccccc1O | inactive |  |  |  | 29 | 18 | 34 | IC50 [5]: 16 µM; IC50 [6]: > 50 µM; IC50 [7]: 40 µM; IC50 [8]: > 50 µM
6 | O=C(Cn1cnc2sc3c(c2c1=O)CCCCC3)N/N=C/c1cccc(O)c1 | inactive | inactive | inactive | inactive |  |  |  | 
7 | O=C(Cn1cnc2sc3c(c2c1=O)CCC3)N/N=C/c1ccc(Cl)c(F)c1 | inactive |  |  |  | 29 | 47 | 54 | 
8 | O=C(Cn1cnc2scc(-c3ccccc3)c2c1=O)N/N=C/c1ccccc1O | inactive |  |  |  | 30 | 26 | 31 | 
9 | Cc1csc2ncn(CC(=O)N/N=C/c3ccc(Cl)c([N+](=O)[O-])c3)c(=O)c12 | inactive |  |  |  | 13 | 13 | 18 | 
10 | Cc1csc2ncn(CC(=O)N/N=C/c3ccc(Cl)c(F)c3)c(=O)c12 | inactive | inactive | inactive | inactive |  |  |  | 
11 | N#Cc1ccc(/C=N/NC(=O)Cn2cnc3scc(-c4ccc5ccccc5c4)c3c2=O)cc1 | inactive | inactive | inactive | inactive |  |  |  | 
12 | O=C(Cn1cnc2sc3c(c2c1=O)CCCC3)N/N=C/c1ccc(Cl)c([N+](=O)[O-])c1 | inactive |  |  |  | 38 | 10 | 27 | 
13 | N#Cc1ccc(/C=N/NC(=O)Cn2cnc3sc4c(c3c2=O)CCCC4)cc1 | inactive | inactive | inactive | inactive |  |  |  | 
14 | O=C(Cn1cnc2scc(-c3ccc(Cl)cc3)c2c1=O)N/N=C/c1ccc(Cl)c([N+](=O)[O-])c1 | inactive |  |  |  | 78 | 58 | 74 | growth inhibition (GI) [5]: Dose-dependent effect; IC50 [5]: 32 µM; Activity [9]: Active; Activity [10]: Active; IC50 [6]: > 50 µM; IC50 [7]: 11 µM; growth inhibition (GI) [7]: Dose-dependent effect; growth inhibition (GI) [8]: Dose-dependent effect; IC50 [8]: 20 µM; Activity [11]: 22%
15 | O=C(Cn1cnc2scc(-c3ccc4ccccc4c3)c2c1=O)N/N=C/c1ccccc1O | inactive |  |  |  | 36 | 44 | 22 | 
16 | N#Cc1ccc(/C=N/NC(=O)Cn2cnc3sc4c(c3c2=O)CCCCC4)cc1 | inactive |  |  |  | 14 | 10 | 11 | 
17 | Cc1csc2ncn(CC(=O)N/N=C/c3ccccc3O)c(=O)c12 | inactive |  | inactive | inactive | 30 |  |  | inhibition [12]: 40%
18 | O=C(Cn1cnc2scc(-c3ccc4ccccc4c3)c2c1=O)N/N=C/c1cccc([N+](=O)[O-])c1 | inactive | inactive | inactive | inactive |  |  |  | 

Row | SMILES | inhibition [1] | growth inhibition (GI) [2] | growth inhibition (GI) [3] | growth inhibition (GI) [4] | inhibition of growth at 20 µM [2] [%] | inhibition of growth at 20 µM [3] [%] | inhibition of growth at 20 µM [4] [%] | further results
19 | O=C(Cn1cnc2sc3c(c2c1=O)CCC3)N/N=C/c1ccccc1O | inactive |  |  |  | 36 | 22 | 23 | 
20 | N#Cc1ccc(/C=N/NC(=O)Cn2cnc3scc(-c4ccccc4)c3c2=O)cc1 | inactive | inactive | inactive | inactive |  |  |  | 
21 | O=C(Cn1cnc2scc(-c3ccc(Cl)cc3)c2c1=O)N/N=C/c1cccc([N+](=O)[O-])c1 | inactive | inactive | inactive | inactive |  |  |  | 
22 | O=C(Cn1cnc2sc3c(c2c1=O)CCC3)N/N=C/c1ccc(Cl)c([N+](=O)[O-])c1 | inactive |  | inactive |  | 41 |  | 34 | 
23 | O=C(Cn1cnc2sc3c(c2c1=O)CCCCC3)N/N=C/c1ccc(O)cc1 | inactive | inactive | inactive | inactive |  |  |  | 
24 | O=C(Cn1cnc2sc3c(c2c1=O)CCCC3)N/N=C/c1ccc(C(F)(F)F)cc1 | inactive |  |  |  | 30 | 23 | 34 | 
25 | O=C(Cn1cnc2scc(-c3ccc(Cl)cc3)c2c1=O)N/N=C/c1ccccc1O | inactive |  |  |  | 39 | 48 | 43 | 
26 | O=C(Cn1cnc2scc(-c3ccc(Cl)cc3)c2c1=O)N/N=C/c1ccc(O)c(O)c1 | inactive | inactive | inactive | inactive |  |  |  | 
27 | O=C(Cn1cnc2sc3c(c2c1=O)CCC3)N/N=C/c1cccc(O)c1 | inactive | inactive | inactive | inactive |  |  |  | 
28 | O=C(Cn1cnc2scc(-c3ccc4ccccc4c3)c2c1=O)N/N=C/c1ccc(O)c(O)c1 | inactive | inactive | inactive | inactive |  |  |  | inhibition [12]: 40%
29 | O=C(Cn1cnc2sc3c(c2c1=O)CCC3)N/N=C/c1ccc(O)cc1 | inactive |  |  |  | 25 | 27 | 29 | 
30 | O=C(Cn1cnc2sc3c(c2c1=O)CCCC3)N/N=C/c1ccc(Cl)c(F)c1 | inactive |  |  |  | 39 | 26 | 41 | 
31 | O=C(Cn1cnc2sc3c(c2c1=O)CCCCC3)N/N=C/c1ccc(Cl)c(F)c1 | inactive |  |  |  | 28 | 43 | 50 | 
32 | N#Cc1ccc(/C=N/NC(=O)Cn2cnc3scc(-c4ccc(Cl)cc4)c3c2=O)cc1 | inactive | inactive | inactive | inactive |  |  |  | 
33 | Cc1csc2ncn(CC(=O)N/N=C/c3ccc(C#N)cc3)c(=O)c12 | inactive | inactive | inactive | inactive |  |  |  | 
34 | Cc1cc(-c2csc3ncn(CC(=O)N/N=C/c4ccccc4O)c(=O)c23)ccc1Cl | inactive |  |  |  | 37 | 35 | 33 | 
35 | N#Cc1ccc(/C=N/NC(=O)Cn2cnc3sc4c(c3c2=O)CCC4)cc1 | inactive | inactive | inactive | inactive |  |  |  | 
